This is an account of results in ChEMBL document CHEMBL1141088, “A new pyridazine series of GABAA alpha5 ligands” (J Med Chem, 2005).

Each structure is given as a SMILES string.

Experiment [1] deals with T1, GABA-A receptor; alpha-3/beta-3/gamma-2 (Homo sapiens) (UniProt P18507+P28472+P34903). The experiment in a line: Efficacy for GABA-A alpha-3-beta-3-gamma-2 receptor expressed in mouse fibroblast L(tk-) cells at 300 nM derived from at least three plates/day screened over a minimum of 2 days. It is filed as functional, cell-based. Summed up: (§1)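 FRET membrane-potential (VIPR) assay in L(tk-) cells with receptor expression induced 24 h by 1 µM dexamethasone. Dye-loaded 30 min in low-Cl- HEPES buffer pH 7.4: 4 µM CC2-DMPE, 1 µM DiSBAC2(3), 0.5 mM tartrazine. Basal read 8 s, compound at 300 nM, half-maximal GABA 22 s later, 1 Hz reads. Background-subtracted 460/580 nm ratio, normalized to DMCM as -100%.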

The target of experiment [2] is T2, GABA-A receptor; alpha-1/beta-3/gamma-2 (Homo sapiens, UniProt P14867+P18507+P28472).
T2 sequence (P14867 whole entry): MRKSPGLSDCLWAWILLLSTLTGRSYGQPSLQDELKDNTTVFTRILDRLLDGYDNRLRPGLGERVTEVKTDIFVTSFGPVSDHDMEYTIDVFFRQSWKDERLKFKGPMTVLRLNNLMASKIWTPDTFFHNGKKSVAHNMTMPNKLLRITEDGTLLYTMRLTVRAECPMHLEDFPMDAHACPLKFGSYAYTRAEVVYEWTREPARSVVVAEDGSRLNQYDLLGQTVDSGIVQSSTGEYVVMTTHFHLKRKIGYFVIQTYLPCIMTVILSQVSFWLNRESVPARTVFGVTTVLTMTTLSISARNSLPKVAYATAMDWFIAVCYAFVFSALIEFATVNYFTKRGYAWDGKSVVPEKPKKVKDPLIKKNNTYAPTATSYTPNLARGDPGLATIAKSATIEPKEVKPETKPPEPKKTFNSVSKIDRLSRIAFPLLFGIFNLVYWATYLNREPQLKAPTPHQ
T2 sequence (P18507 whole entry): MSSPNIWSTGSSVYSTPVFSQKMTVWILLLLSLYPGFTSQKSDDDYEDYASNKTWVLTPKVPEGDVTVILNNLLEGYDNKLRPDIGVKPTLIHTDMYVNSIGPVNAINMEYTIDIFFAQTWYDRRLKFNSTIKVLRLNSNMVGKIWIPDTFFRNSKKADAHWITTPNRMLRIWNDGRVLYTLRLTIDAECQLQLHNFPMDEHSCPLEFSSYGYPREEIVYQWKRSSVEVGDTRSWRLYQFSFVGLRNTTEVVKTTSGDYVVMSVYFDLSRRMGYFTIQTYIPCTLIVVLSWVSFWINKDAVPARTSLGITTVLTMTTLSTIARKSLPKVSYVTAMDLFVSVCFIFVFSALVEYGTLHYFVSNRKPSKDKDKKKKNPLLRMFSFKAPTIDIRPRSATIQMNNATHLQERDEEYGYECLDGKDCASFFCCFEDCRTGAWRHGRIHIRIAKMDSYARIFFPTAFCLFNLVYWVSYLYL
T2 sequence (P28472 whole entry): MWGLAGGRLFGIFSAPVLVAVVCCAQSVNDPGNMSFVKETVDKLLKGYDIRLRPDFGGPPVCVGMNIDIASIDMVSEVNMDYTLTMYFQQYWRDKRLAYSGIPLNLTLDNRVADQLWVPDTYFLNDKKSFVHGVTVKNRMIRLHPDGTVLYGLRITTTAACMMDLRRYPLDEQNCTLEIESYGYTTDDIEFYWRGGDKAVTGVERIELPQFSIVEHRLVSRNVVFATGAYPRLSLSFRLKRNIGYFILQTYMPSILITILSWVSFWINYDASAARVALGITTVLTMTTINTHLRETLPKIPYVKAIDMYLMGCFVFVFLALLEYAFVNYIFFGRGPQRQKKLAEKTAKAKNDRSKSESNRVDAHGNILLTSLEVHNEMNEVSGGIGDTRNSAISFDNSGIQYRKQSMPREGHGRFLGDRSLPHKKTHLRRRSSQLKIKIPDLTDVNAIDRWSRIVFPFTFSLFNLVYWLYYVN
The experiment in a line: Displacement of [3H]-Ro- 15-1788 binding from human recombinant Gamma-aminobutyric acid A receptor alpha-1-beta-3-gamma-2 expressed in mouse fibroblast L(tk-) cells (30 min at 24 degrees C, pH 7.4). It is filed as cell-based. Summed up:
(§2)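 Membranes from L(tk-) cells stably expressing human α1, α3 or α5 β3γ2 in 50 mM Tris pH 7.4. [3H]Ro15-1788 at 1.8 nM final, 30 min at 24 °C. Nonspecific binding set with 10 µM flunitrazepam, total binding in 0.1% DMSO. Filtration, scintillation counting. Ki is mean ± SEM of ≥3 independent determinations.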

The target in experiment [3] is T3, GABA-A receptor; alpha-3/beta-3/gamma-2 (Homo sapiens, UniProt P18507+P28472+P34903).
T3 sequence (P18507 whole entry): T2 sequence (P18507 whole entry)
T3 sequence (P28472 whole entry): T2 sequence (P28472 whole entry)
T3 sequence (P34903 whole entry): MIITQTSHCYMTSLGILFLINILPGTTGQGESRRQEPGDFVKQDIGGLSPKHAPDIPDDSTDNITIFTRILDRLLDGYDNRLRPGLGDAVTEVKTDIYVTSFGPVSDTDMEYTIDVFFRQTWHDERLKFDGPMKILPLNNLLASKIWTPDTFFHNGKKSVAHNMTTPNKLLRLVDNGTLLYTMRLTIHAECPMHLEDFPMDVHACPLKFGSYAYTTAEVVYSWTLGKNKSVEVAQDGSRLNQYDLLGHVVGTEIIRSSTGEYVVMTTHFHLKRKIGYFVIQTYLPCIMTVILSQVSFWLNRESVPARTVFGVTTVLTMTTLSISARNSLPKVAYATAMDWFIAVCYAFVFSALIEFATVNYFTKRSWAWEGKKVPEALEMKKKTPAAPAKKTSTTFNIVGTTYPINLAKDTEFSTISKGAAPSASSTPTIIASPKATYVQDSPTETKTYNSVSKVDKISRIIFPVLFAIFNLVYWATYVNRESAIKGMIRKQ
Put plainly: Displacement of [3H]-Ro- 15-1788 binding from human recombinant Gamma-aminobutyric acid A receptor alpha-3-beta-3-gamma-2 expressed in mouse fibroblast L(tk-) cells (30 min at 24 degrees C, pH 7.4). It is filed as cell-based. In outline:
as §2

Experiment [4] has as its target T4, GABA-A receptor; alpha-5/beta-3/gamma-2 (Homo sapiens, UniProt P18507+P28472+P31644).
T4 sequence (P18507 whole entry): T2 sequence (P18507 whole entry)
T4 sequence (P28472 whole entry): T2 sequence (P28472 whole entry)
T4 sequence (P31644 whole entry): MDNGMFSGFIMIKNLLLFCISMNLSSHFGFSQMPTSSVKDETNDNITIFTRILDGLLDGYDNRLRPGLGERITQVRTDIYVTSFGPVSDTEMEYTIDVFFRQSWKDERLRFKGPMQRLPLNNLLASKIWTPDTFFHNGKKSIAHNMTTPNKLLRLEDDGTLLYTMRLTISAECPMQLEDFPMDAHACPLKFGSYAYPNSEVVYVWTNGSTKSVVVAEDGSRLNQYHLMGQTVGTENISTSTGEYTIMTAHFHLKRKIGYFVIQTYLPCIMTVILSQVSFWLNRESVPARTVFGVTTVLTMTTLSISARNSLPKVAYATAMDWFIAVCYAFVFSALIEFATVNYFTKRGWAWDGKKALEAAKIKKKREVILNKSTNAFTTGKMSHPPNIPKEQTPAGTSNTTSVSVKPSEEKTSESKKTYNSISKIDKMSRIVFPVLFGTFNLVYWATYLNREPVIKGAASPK
Put plainly: Displacement of [3H]-Ro- 15-1788 binding from human recombinant Gamma-aminobutyric acid A receptor alpha-5-beta-3-gamma-2 expressed in mouse fibroblast L(tk-) cells (30 min at 24 degrees C, pH 7.4). It is filed as cell-based. In outline:
as §2

Experiment [5] concerns the target T5, GABA-A receptor; alpha-5/beta-3/gamma-2 (Homo sapiens) (UniProt P18507+P28472+P31644). The experiment in a line: Efficacy at GABAA alpha-5-beta-3-gamma-2 receptor expressed in mouse fibroblast L(tk-) cells measured at 300 nM derived from at least three plates/day screened over a minimum of 2 days. In kind it is functional, cell-based. In outline: as §1
The target of experiment [6] is T1, GABA-A receptor; alpha-3/beta-3/gamma-2 (Homo sapiens). Put plainly: Efficacy at GABAA alpha-3-beta-3-gamma-2 receptor expressed in mouse fibroblast L(tk-) cells measured at 300 nM derived from at least three plates/day screened over a minimum of 2 days. It is filed as functional, cell-based. In outline:
as §1

The target of experiment [7] is T5, GABA-A receptor; alpha-5/beta-3/gamma-2 (Homo sapiens). The experiment in a line: Efficacy for GABA-A alpha-5-beta-3-gamma-2 receptor expressed in mouse fibroblast L(tk-) cells at 300 nM derived from at least three plates/day screened over a minimum of 2 days. In kind it is functional, cell-based. In outline: as §1

For the molecule `Brc1cccc(-c2cnnc(-c3ccccc3)c2)c1`, the Efficacy in experiment [1] and in experiment [5] was -2 in each case. Besides, the Ki amounted to 7.5 nM in experiment [2], 15 nM in experiment [3] and 7.9 nM in experiment [4].
As to `N#Cc1cccc(-c2cnnc(-c3ccc(F)c(F)c3)c2)c1`, the Efficacy in experiment [6] was 32; in experiment [7], -15. Further, the results for the Ki in experiment [3] and in experiment [4] were 41 nM and 13 nM, respectively.
`CC(C)Oc1cc(-c2cccc(Br)c2)cnn1`: the results for the Efficacy in experiment [6] and in experiment [5] were 28 and 12, respectively. Moreover, the Ki in experiment [2] amounted to 26 nM; in experiment [3], 60 nM; in experiment [4], 36 nM.
In the case of `Cn1ncnc1COc1cccc(-c2cnnc(-c3ccccc3)c2)c1`, the Efficacy was 43 in experiment [6] and -5 in experiment [5]. Also, the Ki in experiment [2] amounted to 8.5 nM; in experiment [3], 10.4 nM; in experiment [4], 8.8 nM.
With `COC(=O)c1c(-c2ccccc2)cnnc1-c1ccccc1`, the Ki in experiment [2] was found to be 154 nM; in experiment [3], 64 nM; in experiment [4], 12 nM. Further, in experiment [7], the Efficacy amounted to 27.
